The values that follow come from publication PMC4394042 (Cell reports, 2015).

In experiment [1] the test system is Hh signaling in Sufu-/- MEFs. The experiment in a line: Gli1 and Ptc1 mRNA transcripts in Sufu-/- mouse embryonic fibroblasts. The class given is cell-based. As to conditions: 10 μM, normalized to GAPDH.
In experiment [2] the test system is Hh signaling (Shh-Light2 cells). The experiment in a line: Gli-luciferase reporter in Shh-Light2 cells stimulated with Shh. The format is cell-based, mouse. Conditions: for Shh-responsive Gli-luciferase reporter activity: stimulated with Shh conditioned medium, significant starting at 1 μM. In outline: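 Mouse Shh-Light2 Gli-responsive luciferase reporter cells were stimulated with Shh conditioned medium and then treated with increasing concentrations of test compound. Luciferase output was read as relative luciferase units (RLU), n = 4 per condition, reported as mean ± SEM with p-values.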
A general note: Reporter assays use an easily measured gene product as a stand-in for the process of interest.

Experiment [3] has as its system Gli2FL nuclear accumulation. The experiment in a line: Western blot of nuclear full length Gli2 in SAG-stimulated NIH3T3 cells. The format is cell-based. As to conditions: SAG 100 nM 1.5 h; Egm 10 μM, FSK 30 μM. In outline: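 NIH3T3 cells were left unstimulated or stimulated with SAG (100 nM, 1.5 h), alone or with test compound (10 μM) or forskolin (30 μM), then fractionated. Full-length Gli2 was blotted in nuclear (Lamin-A/C control, n = 4) and whole-cell (α-tubulin control, n = 2) fractions. Output was the ratio of normalized nuclear to normalized whole-cell Gli2.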

Experiment [4] has as its system Gli3FL to Gli3R processing. The experiment in a line: Western blot of Gli3 processing in SAG-stimulated C3H10T1/2 cells. The format is cell-based. As to conditions: SAG 100 nM 24 h; Egm 10 μM, FSK 30 μM. The gist of the method:
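C3H10T1/2 cells were left unstimulated or stimulated with SAG (100 nM, 24 h), alone or with test compound (10 μM) or forskolin (30 μM). Whole-cell lysates were immunoblotted for full-length and repressor Gli3, with α-tubulin as loading control and infrared detection; n = 3.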
On the technique in general: A western blot detects proteins with antibodies after separation by electrophoresis.

Experiment [5] has as its system Hh-target gene Patched (Ptc)-1 expression. Nature of the experiment: Whole-mount in situ hybridization for Ptc1 in zebrafish embryos. The class given is in vivo. Conditions: 1 μM; 12 hpf and 48 hpf.
Experiment [6] has as its system Gli2-driven Gli-Luc activity. Nature of the experiment: Gli-Luc activity in cells transiently overexpressing Gli2. The class given is cell-based. Conditions: transient Gli2 overexpression.
For experiment [7], the system named is BMP (Bone Morphogenic Protein) signaling. Nature of the experiment: BMP developmental signaling pathway test. The class given is cell-based.
Experiment [8] relates to Hh signaling (Shh-Light2 cells). Nature of the experiment: Gli-Luc reporter stimulated with Smo agonist purmorphamine. The class given is cell-based, mouse. Conditions: purmorphamine 3 μM; significant starting at 0.5 μM.
Another experiment deals with Smo (Homo sapiens, UniProt Q99835). The format is binding. As to conditions: 5 nM BODIPY-cyclopamine; concentrations up to 10 μM.
Sequence of Smo (Q99835 28-787): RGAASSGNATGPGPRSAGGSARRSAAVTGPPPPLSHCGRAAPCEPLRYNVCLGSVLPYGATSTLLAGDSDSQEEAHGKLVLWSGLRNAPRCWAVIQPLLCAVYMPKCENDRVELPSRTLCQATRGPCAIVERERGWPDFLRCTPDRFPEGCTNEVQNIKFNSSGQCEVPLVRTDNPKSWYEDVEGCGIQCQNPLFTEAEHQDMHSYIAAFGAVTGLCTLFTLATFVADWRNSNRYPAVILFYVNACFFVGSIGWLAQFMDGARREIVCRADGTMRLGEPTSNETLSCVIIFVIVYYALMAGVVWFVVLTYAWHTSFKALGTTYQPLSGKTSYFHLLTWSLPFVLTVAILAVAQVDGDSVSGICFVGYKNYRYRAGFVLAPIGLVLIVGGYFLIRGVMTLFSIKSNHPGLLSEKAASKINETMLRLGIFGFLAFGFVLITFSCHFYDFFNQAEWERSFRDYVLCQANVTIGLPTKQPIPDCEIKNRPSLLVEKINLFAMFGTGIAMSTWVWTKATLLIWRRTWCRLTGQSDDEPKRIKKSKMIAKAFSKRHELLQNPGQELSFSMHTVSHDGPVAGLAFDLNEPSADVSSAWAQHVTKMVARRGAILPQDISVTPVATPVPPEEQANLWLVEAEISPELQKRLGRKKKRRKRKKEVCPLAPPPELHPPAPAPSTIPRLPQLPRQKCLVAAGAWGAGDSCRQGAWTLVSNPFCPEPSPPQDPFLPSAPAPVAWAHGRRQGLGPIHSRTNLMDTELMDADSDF
The test system of experiment [9] is Gli2 ciliary localization in MEFs. Nature of the experiment: Gli2 trafficking to primary cilium in SAG-stimulated MEFs. The class given is cell-based, mouse. As to conditions: co-treatment SAG 20 nM and 5 μM compound.
In experiment [10] the test system is primary cilium of NIH3T3 cells. Nature of the experiment: Cilium structure and IFT88 in NIH3T3 cells. The format is cell-based.
In experiment [11] the test system is PKA. The experiment in a line: Immunostaining of phospho-T197-PKA in NIH3T3 cells. The class given is cell-based. As to conditions: SAG 20 nM plus 5 μM compound.
Experiment [12] has as its system PKA. The experiment in a line: Western blot of phospho-T197-PKA in NIH3T3 whole cell lysates. The class given is cell-based. As to conditions: SAG 20 nM plus 5 μM compound. The gist of the method: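 NIH3T3 cells were left unstimulated or treated with SAG (20 nM), with or without test compound (5 μM). Whole-cell lysates were immunoblotted for phospho-T197 PKA catalytic subunit, with α-tubulin as loading control.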

Another experiment concerns PDE super-family members. The experiment in a line: In vitro PDE activity screen across PDE super-family members. The class given is biochemical. Conditions: 20 μM; PDE4D3 and three other members.
A further experiment deals with PDE4D3 (Homo sapiens, UniProt Q08499). The experiment in a line: PDE dose-response assay, PDE4D3. The class given is biochemical.
Sequence of PDE4D3 (Q08499 1-673 isoform Q08499-2): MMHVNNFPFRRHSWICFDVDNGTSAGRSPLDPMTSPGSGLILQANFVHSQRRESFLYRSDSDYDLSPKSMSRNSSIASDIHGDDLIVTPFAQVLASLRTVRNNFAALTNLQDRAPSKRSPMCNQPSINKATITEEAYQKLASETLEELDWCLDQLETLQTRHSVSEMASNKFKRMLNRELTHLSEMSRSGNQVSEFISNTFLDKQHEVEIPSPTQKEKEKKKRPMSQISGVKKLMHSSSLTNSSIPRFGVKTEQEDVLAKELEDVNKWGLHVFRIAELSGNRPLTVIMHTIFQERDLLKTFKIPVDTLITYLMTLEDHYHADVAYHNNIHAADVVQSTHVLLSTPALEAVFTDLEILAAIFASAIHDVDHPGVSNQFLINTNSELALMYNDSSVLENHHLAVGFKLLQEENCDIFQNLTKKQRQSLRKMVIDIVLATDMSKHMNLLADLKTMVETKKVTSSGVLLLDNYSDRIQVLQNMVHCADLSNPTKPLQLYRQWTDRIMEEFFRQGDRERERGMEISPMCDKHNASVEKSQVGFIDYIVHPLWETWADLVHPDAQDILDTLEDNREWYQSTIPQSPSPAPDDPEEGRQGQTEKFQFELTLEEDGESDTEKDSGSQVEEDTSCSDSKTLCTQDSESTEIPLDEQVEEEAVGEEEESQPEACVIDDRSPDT
A further experiment concerns the target PDE3A (Homo sapiens, UniProt Q14432). The experiment in a line: PDE dose-response assay, PDE3A. The format is biochemical.
For the next experiment, the target named is PDE10A2 (Homo sapiens, UniProt Q9Y233). Nature of the experiment: PDE dose-response assay, PDE10A2. The class given is biochemical.
Sequence of PDE10A2 (Q9Y233 267-1055, species assumed): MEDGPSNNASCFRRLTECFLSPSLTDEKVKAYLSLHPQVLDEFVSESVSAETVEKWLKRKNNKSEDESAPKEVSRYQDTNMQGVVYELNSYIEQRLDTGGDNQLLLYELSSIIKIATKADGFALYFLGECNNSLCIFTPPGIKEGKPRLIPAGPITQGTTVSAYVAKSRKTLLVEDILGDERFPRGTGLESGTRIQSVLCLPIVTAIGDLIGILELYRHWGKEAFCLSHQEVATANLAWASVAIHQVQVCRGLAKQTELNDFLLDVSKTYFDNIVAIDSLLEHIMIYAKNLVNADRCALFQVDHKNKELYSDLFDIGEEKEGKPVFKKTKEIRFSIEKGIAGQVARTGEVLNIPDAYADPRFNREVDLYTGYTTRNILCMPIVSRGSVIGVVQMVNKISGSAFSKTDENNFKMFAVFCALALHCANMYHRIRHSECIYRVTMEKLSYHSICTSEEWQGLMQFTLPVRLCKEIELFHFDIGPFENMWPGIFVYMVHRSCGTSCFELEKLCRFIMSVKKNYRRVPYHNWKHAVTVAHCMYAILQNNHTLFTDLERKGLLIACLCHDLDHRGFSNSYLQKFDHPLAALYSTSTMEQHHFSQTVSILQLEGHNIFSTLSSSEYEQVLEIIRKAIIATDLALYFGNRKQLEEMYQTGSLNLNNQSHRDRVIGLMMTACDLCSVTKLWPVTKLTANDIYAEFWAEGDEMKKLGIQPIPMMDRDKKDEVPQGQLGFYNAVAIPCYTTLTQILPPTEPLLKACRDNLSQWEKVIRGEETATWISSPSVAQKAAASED
Another experiment addresses PDE11A4 (Homo sapiens, UniProt Q9HCR9). Nature of the experiment: PDE dose-response assay, PDE11A4. The class given is biochemical.
For a further experiment, the system named is 442 kinases. Nature of the experiment: Counter-screen, kinase panel.
Another experiment deals with 21 phosphatases. Nature of the experiment: Counter-screen, phosphatase panel.
Experiment [13] has as its system PDE4D3-induced Hh signaling (Shh-Light2 cells). Nature of the experiment: Hh reporter activity in Shh-Light2 cells transfected with PDE4D3. The class given is cell-based, mouse. As to conditions: 5 μM. The gist of the method:
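Hh reporter cells were transiently transfected with wild-type PDE4D3, dominant-negative PDE4D3 or empty pCS2 vector as control. Wild-type transfectants received 5 μM test compound. Reporter activity is reported as mean ± SEM and compared with vector control or untreated wild-type transfectants.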

Sequence of PDE3A (Q14432 whole entry, species assumed): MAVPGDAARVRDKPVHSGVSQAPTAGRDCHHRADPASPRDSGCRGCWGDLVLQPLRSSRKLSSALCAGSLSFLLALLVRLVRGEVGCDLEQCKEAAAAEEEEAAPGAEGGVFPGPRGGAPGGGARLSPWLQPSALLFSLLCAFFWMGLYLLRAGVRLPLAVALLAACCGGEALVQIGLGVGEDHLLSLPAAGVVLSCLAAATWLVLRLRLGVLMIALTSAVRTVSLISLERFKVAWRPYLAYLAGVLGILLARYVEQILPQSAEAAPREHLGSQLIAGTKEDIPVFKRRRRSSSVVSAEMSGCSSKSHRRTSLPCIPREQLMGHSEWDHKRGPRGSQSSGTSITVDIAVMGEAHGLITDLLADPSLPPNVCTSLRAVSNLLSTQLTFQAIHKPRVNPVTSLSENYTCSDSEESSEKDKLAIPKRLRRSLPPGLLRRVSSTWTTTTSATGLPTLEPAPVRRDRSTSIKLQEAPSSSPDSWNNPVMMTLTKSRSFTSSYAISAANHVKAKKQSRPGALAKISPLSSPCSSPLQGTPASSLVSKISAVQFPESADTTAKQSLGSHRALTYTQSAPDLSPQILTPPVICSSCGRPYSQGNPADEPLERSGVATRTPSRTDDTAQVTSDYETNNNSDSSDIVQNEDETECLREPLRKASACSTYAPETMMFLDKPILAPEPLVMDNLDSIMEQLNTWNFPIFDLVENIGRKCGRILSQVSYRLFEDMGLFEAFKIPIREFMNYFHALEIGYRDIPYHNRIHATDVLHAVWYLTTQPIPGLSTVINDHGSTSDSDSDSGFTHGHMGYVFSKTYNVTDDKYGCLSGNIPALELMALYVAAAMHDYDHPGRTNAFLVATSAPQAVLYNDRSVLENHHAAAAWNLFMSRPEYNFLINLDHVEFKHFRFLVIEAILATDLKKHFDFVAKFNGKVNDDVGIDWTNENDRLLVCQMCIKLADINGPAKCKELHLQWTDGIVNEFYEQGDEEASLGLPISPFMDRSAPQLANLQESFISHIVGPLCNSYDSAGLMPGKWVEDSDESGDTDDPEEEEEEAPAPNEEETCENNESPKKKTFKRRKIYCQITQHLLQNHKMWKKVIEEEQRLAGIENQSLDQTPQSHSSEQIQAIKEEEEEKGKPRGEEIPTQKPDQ
Sequence of PDE11A4 (Q9HCR9 whole entry, species assumed): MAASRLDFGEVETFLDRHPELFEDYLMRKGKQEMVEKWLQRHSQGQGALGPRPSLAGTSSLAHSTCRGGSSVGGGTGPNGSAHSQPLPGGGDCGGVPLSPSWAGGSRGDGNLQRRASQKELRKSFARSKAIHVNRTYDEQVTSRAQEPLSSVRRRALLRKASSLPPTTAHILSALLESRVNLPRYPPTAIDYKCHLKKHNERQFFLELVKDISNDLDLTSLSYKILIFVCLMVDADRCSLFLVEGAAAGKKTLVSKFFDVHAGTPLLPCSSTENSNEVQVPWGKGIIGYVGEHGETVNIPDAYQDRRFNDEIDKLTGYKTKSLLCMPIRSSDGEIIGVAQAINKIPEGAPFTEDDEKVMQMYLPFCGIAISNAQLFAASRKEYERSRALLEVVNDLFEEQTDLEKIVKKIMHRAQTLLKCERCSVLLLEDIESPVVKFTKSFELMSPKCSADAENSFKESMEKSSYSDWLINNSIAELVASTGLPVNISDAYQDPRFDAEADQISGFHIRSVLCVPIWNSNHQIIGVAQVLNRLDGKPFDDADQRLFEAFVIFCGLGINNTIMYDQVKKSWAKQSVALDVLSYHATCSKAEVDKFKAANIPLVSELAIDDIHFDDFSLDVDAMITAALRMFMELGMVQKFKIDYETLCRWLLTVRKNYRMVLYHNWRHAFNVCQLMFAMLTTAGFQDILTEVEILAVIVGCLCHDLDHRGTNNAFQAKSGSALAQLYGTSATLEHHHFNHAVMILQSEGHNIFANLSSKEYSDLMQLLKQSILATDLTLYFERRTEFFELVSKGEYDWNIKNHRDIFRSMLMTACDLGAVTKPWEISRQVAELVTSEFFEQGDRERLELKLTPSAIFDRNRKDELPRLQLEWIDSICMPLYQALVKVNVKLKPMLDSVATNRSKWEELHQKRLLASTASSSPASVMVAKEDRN

Regarding `CC1=C2C[C@H]3[C@@H](CC=C4C[C@@H](O)CC[C@@]43C)[C@@H]2CC[C@]12O[C@@H]1C[C@H](C)CN[C@H]1[C@H]2C` [cyclopamine, reference compound], in experiment [1], the Gli1 transcription level result is reported as “no inhibition” and the Ptc1 transcription level result is “no inhibition”.

For `COc1ccc(C2CNC(=O)C2)cc1OC1CCCC1` (stereo not drawn) [rolipram], the “potency in Gli-Luc reporter assay relative to eggmanone” value in experiment [2] (stimulated with Shh) is “lower potency than eggmanone”. The “Shh-responsive Gli-luciferase reporter activity” value in [2] was “did reduce Hh signaling levels”.

For `C=C[C@@]1(C)CC(=O)[C@]2(O)[C@@]3(C)[C@@H](O)CCC(C)(C)[C@@H]3[C@H](O)[C@H](OC(C)=O)[C@@]2(C)O1` [forskolin, reference compound], the “nuclear accumulation of Gli2FL” value in [3] is reported as “inhibited”. Also, the Gli3R formation entry in experiment [4] is reported as “restored Gli3R formation”.

As usually defined, the IC50 is the concentration needed to halve the response being measured. A high value points to weaker potency. Regarding `C=C(C)Cn1c(SCC(=O)c2cccs2)nc2sc3c(c2c1=O)CCCC3` [eggmanone, 3-(2-methylallyl)-2-((2-oxo-2-(thiophen-2-yl)ethyl)thio)-5,6,7,8-tetrahydrobenzo[4,5]thieno[2,3-d]pyrimidine-4(3H)-one], the “Ptc1 expression in adaxial cells, pectoral fin fields and somites” value in [5] was “abrogation of the Hh-target gene Patched (Ptc)-1 expression”. For the same molecule, the “Shh-responsive Gli-luciferase reporter activity” value in experiment [2] is “inhibited Hh-inducible Gli-responsive luciferase (Gli-Luc) activity in a dose-dependent manner”. In addition, the “Gli-Luc activity in cells overexpressing Gli2” value in [6] is listed as “retained Gli-Luc activity”. In addition, in [7], the “effect on BMP signaling” value is on record as “not perturbed”. In addition, the “purmorphamine-induced Gli-Luc reporter activity” value in experiment [8] is recorded as “inhibited purmorphamine-induced (3 μM) Gli-Luc reporter activity in a dose-dependent manner”. Besides, the “competition for Smo binding with BODIPY-cyclopamine” value at Smo is “failed to compete”. Also, in [1], the Gli1 transcription level result is given as “significantly reduced”. Moreover, the Ptc1 transcription level result in [1] is “significantly reduced”. For the same molecule, in experiment [9], the “Gli2 localization to primary cilium” value was “properly localized to the proximal tip of the cilium”. The “ciliary transport protein IFT88” value in [10] was “remained intact”. The “cilium structure (Arl13b staining)” value in experiment [10] is recorded as “unaffected”. Besides, in experiment [3], the “nuclear accumulation of Gli2FL” value is “inhibited”. The Gli3R formation result in [4] is reported as “restored Gli3R formation”. The “phospho-T197-PKA at base of primary cilium / basal body” value with PKA [11] is reported as “significant increase in PKA activity at the base of the primary cilium”. For the same molecule, the “p-PKA levels in whole cell lysates” value in the experiment with PKA [12] is on record as “no significant increase”. For the same molecule, in the experiment on PDE super-family members, the “inhibition of PDE activity” value is reported as at least 50%. Further, the half-inhibitory concentration (IC50) against PDE4D3 was found to be 0.072 µM; against PDE3A, 3 µM; against PDE10A2, 3.05 µM; against PDE11A4, 4.08 µM. In addition, the “selectivity for PDE4D3 over other PDEs” value at PDE4D3 (versus PDE3A, PDE10A2, PDE11A4) is 40- to 50 fold. In the experiment with 442 kinases, the “inhibition of kinases in panel” value is reported as at most 50%. Also, the “inhibition of phosphatases in panel” value in the experiment on 21 phosphatases is given as at most 50%. The “Hh reporter activity induced by wild type PDE4D3 overexpression” value in [13] is “abolished”.
